{
  "source": "ChEMBL document CHEMBL3272099",
  "about": "“Antibacterial activity of N-(beta-styryl) formamides related to tuberin” (J Med Chem, 1978)",
  "key": {"[1]": {"test_system": "Mycolicibacterium phlei", "assay": "Antibacterial activity against Mycobacterium phlei", "type": "functional", "summary_of_the_method": "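MIC by standard agar dilution, run in duplicate; estimated standard deviation under 0.15 log units; reported as log 1/MIC (molar).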"}, "[2]": {"assay": "C18 corasil-octanol partition coefficient, log P of the compound in 0.01 M phosphate buffer at pH 7 by LC on C18 Corasil coated with 1-octanol", "conditions": "octanol/0.01 M phosphate buffer (C18 Corasil-octanol)"}, "[3]": {"assay": "C18 corasil-25 wt % MeOH partition coefficient, log K of the compound in 0.001 M phosphate buffer", "conditions": "pH 7.4"}, "[4]": {"test_system": "Staphylococcus aureus", "assay": "Antibacterial activity against Staphylococcus aureus at 200 ug/ml", "type": "functional, organism-based"}, "[5]": {"test_system": "Staphylococcus aureus", "assay": "Antibacterial activity against Staphylococcus aureus", "type": "functional"}, "[6]": {"test_system": "Mycolicibacterium phlei", "assay": "Antibacterial activity against Mycobacterium phlei at 640 ug/ml", "type": "functional, organism-based"}},
  "note": "Calls of active or inactive are those of the source. No cut-off for these calls is given here.",
  "data": [
    {"compound": "O=CN/C=C/c1ccc(F)cc1", "values": [
      {"measurement": "MIC", "setting": "[1]", "result": 160, "unit": "µg/mL"},
      {"measurement": "logD", "setting": "[2]", "result": 2.11},
      {"measurement": "log K", "setting": "[3]", "result": 0.33},
      {"measurement": "Activity", "setting": "[4]", "result": "inactive"}
    ]},
    {"compound": "CCCCC/C=C/NC=O", "values": [
      {"measurement": "MIC", "setting": "[1]", "result": 40, "unit": "µg/mL"},
      {"measurement": "Activity", "setting": "[4]", "result": "inactive"}
    ]},
    {"compound": "CSc1ccc(/C=C/NC=O)cc1", "values": [
      {"measurement": "MIC", "setting": "[1]", "result": 40, "unit": "µg/mL"},
      {"measurement": "MIC", "setting": "[5]", "result": 100, "unit": "µg/mL"},
      {"measurement": "logD", "setting": "[2]", "result": 2.55},
      {"measurement": "log K", "setting": "[3]", "result": 0.77}
    ]},
    {"compound": "O=CN/C=C/c1ccc2ccccc2c1", "values": [
      {"measurement": "MIC", "setting": "[1]", "result": 20, "unit": "µg/mL"},
      {"measurement": "logD", "setting": "[2]", "result": 3.22},
      {"measurement": "log K", "setting": "[3]", "result": 1.16},
      {"measurement": "Activity", "setting": "[4]", "result": "inactive"}
    ]},
    {"compound": "O=CN/C=C/c1cccs1", "values": [
      {"measurement": "MIC", "setting": "[1]", "result": 320, "unit": "µg/mL"},
      {"measurement": "MIC", "setting": "[5]", "result": 25, "unit": "µg/mL"}
    ]},
    {"compound": "O=CN/C=C/c1ccc(S(=O)(=O)c2ccccc2)cc1", "values": [
      {"measurement": "MIC", "setting": "[1]", "result": 320, "unit": "µg/mL"},
      {"measurement": "logD", "setting": "[2]", "result": 1.95},
      {"measurement": "log K", "setting": "[3]", "result": 0.78},
      {"measurement": "Activity", "setting": "[4]", "result": "inactive"}
    ]},
    {"compound": "O=CN/C=C/c1ccc([N+](=O)[O-])cc1", "values": [
      {"measurement": "MIC", "setting": "[1]", "result": 320, "unit": "µg/mL"},
      {"measurement": "MIC", "setting": "[5]", "result": 3, "unit": "µg/mL"},
      {"measurement": "logD", "setting": "[2]", "result": 1.94},
      {"measurement": "log K", "setting": "[3]", "result": 0.24}
    ]},
    {"compound": "O=CN/C=C/c1cccc2ccccc12", "values": [
      {"measurement": "MIC", "setting": "[1]", "result": 80, "unit": "µg/mL"},
      {"measurement": "Activity", "setting": "[4]", "result": "inactive"}
    ]},
    {"compound": "O=CN/C=C/c1ccc(Br)cc1", "values": [
      {"measurement": "MIC", "setting": "[1]", "result": 160, "unit": "µg/mL"},
      {"measurement": "MIC", "setting": "[5]", "result": 100, "unit": "µg/mL"},
      {"measurement": "logD", "setting": "[2]", "result": 2.87},
      {"measurement": "log K", "setting": "[3]", "result": 0.96}
    ]},
    {"compound": "O=CN/C=C/c1ccc(O)cc1", "values": [
      {"measurement": "Activity", "setting": "[6]", "result": "inactive"},
      {"measurement": "Activity", "setting": "[4]", "result": "inactive"}
    ]},
    {"compound": "CC(=O)Oc1ccc(/C=C/NC=O)cc1", "values": [
      {"measurement": "MIC", "setting": "[1]", "result": 640, "unit": "µg/mL"},
      {"measurement": "logD", "setting": "[2]", "result": 1.32},
      {"measurement": "log K", "setting": "[3]", "result": 0.16},
      {"measurement": "Activity", "setting": "[4]", "result": "inactive"}
    ]},
    {"compound": "CCN(CC)c1ccc(/C=C/NC=O)cc1", "values": [
      {"measurement": "MIC", "setting": "[1]", "result": 320, "unit": "µg/mL"},
      {"measurement": "logD", "setting": "[2]", "result": 2.9},
      {"measurement": "Activity", "setting": "[4]", "result": "inactive"}
    ]},
    {"compound": "CN(C)c1ccc(/C=C/NC=O)cc1", "values": [
      {"measurement": "MIC", "setting": "[1]", "result": 640, "unit": "µg/mL"},
      {"measurement": "logD", "setting": "[2]", "result": 2.03},
      {"measurement": "log K", "setting": "[3]", "result": 0.48},
      {"measurement": "Activity", "setting": "[4]", "result": "inactive"}
    ]},
    {"compound": "O=CN/C=C/C1CCCCC1", "values": [
      {"measurement": "MIC", "setting": "[1]", "result": 160, "unit": "µg/mL"},
      {"measurement": "Activity", "setting": "[4]", "result": "inactive"}
    ]},
    {"compound": "O=CN/C=C/c1ccccc1", "values": [
      {"measurement": "MIC", "setting": "[1]", "result": 640, "unit": "µg/mL"},
      {"measurement": "MIC", "setting": "[5]", "result": 50, "unit": "µg/mL"},
      {"measurement": "logD", "setting": "[2]", "result": 1.95},
      {"measurement": "log K", "setting": "[3]", "result": 0.21}
    ]},
    {"compound": "O=CN/C=C/c1ccc(C(F)(F)F)cc1", "values": [
      {"measurement": "MIC", "setting": "[1]", "result": 80, "unit": "µg/mL"},
      {"measurement": "MIC", "setting": "[5]", "result": 100, "unit": "µg/mL"},
      {"measurement": "logD", "setting": "[2]", "result": 3.06},
      {"measurement": "log K", "setting": "[3]", "result": 1.09}
    ]},
    {"compound": "CCCCOc1ccc(/C=C/NC=O)cc1", "values": [
      {"measurement": "MIC", "setting": "[1]", "result": 80, "unit": "µg/mL"},
      {"measurement": "logD", "setting": "[2]", "result": 3.32},
      {"measurement": "log K", "setting": "[3]", "result": 1.62},
      {"measurement": "Activity", "setting": "[4]", "result": "inactive"}
    ]},
    {"compound": "CC(C)Oc1ccc(/C=C/NC=O)cc1", "values": [
      {"measurement": "MIC", "setting": "[1]", "result": 320, "unit": "µg/mL"},
      {"measurement": "logD", "setting": "[2]", "result": 2.61},
      {"measurement": "log K", "setting": "[3]", "result": 0.93},
      {"measurement": "Activity", "setting": "[4]", "result": "inactive"}
    ]},
    {"compound": "Cc1ccc(/C=C/NC=O)cc1", "values": [
      {"measurement": "MIC", "setting": "[1]", "result": 40, "unit": "µg/mL"},
      {"measurement": "logD", "setting": "[2]", "result": 2.45},
      {"measurement": "log K", "setting": "[3]", "result": 0.66},
      {"measurement": "Activity", "setting": "[4]", "result": "inactive"}
    ]},
    {"compound": "CC(C)(C)c1ccc(/C=C/NC=O)cc1", "values": [
      {"measurement": "MIC", "setting": "[1]", "result": 80, "unit": "µg/mL"},
      {"measurement": "MIC", "setting": "[5]", "result": 200, "unit": "µg/mL"},
      {"measurement": "logD", "setting": "[2]", "result": 3.82},
      {"measurement": "log K", "setting": "[3]", "result": 1.71}
    ]},
    {"compound": "O=CN/C=C/c1ccc(Cl)cc1", "values": [
      {"measurement": "MIC", "setting": "[1]", "result": 80, "unit": "µg/mL"},
      {"measurement": "MIC", "setting": "[5]", "result": 200, "unit": "µg/mL"},
      {"measurement": "logD", "setting": "[2]", "result": 2.7},
      {"measurement": "log K", "setting": "[3]", "result": 0.79}
    ]},
    {"compound": "N#Cc1ccc(/C=C/NC=O)cc1", "values": [
      {"measurement": "MIC", "setting": "[1]", "result": 640, "unit": "µg/mL"},
      {"measurement": "logD", "setting": "[2]", "result": 1.62},
      {"measurement": "log K", "setting": "[3]", "result": 0.04},
      {"measurement": "Activity", "setting": "[4]", "result": "inactive"}
    ]},
    {"compound": "CCOc1ccc(/C=C/NC=O)cc1", "values": [
      {"measurement": "MIC", "setting": "[1]", "result": 40, "unit": "µg/mL"},
      {"measurement": "logD", "setting": "[2]", "result": 2.31},
      {"measurement": "log K", "setting": "[3]", "result": 0.65},
      {"measurement": "Activity", "setting": "[4]", "result": "inactive"}
    ]},
    {"compound": "O=CN/C=C/c1ccco1", "values": [
      {"measurement": "Activity", "setting": "[6]", "result": "inactive"},
      {"measurement": "Activity", "setting": "[4]", "result": "inactive"}
    ]},
    {"compound": "O=CN/C=C/c1ccc(I)cc1", "values": [
      {"measurement": "MIC", "setting": "[1]", "result": 160, "unit": "µg/mL"},
      {"measurement": "MIC", "setting": "[5]", "result": 200, "unit": "µg/mL"},
      {"measurement": "logD", "setting": "[2]", "result": 3.18},
      {"measurement": "log K", "setting": "[3]", "result": 1.14}
    ]},
    {"compound": "COc1ccc(/C=C/NC=O)cc1", "values": [
      {"measurement": "MIC", "setting": "[1]", "result": 80, "unit": "µg/mL"},
      {"measurement": "logD", "setting": "[2]", "result": 1.94},
      {"measurement": "log K", "setting": "[3]", "result": 0.28},
      {"measurement": "Activity", "setting": "[4]", "result": "inactive"}
    ]}
  ]
}
